Screens: PubChem BioAssay, several laboratories
The list is not random: actives were taken first. Their share in the collection is about 2.2%.
NadD block: inhibitors of Staphylococcus aureus NadD | purified NadD enzyme, colorimetric absorbance read-out | AID 602399 | inhibition, % at 20 µM | hit rate 0.78% among 360,000; in the data active = inhibition above about 26%
ASAP1 inh: ASAP1 ArfGAP inhibition. hit rate 0.19% among 360,000. ASAP1-stimulated ARF1 GTP hydrolysis, GDP FP detection. Q9ULH1. inhibition, % at 16.5 µM; in the data active = inhibition above about 25%;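 also: 0% = vehicle with enzyme and substrate and 100% = no enzyme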
ARFGAP1 inh: inhibits rat ARF GTPase activating protein 1; Q62848; Arfgap1-stimulated ARF1 GTP hydrolysis, GDP FP detection; inhibition, % at 16.5 µM; hit rate 0.26% among 360,000;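 active = inhibition above a per-plate limit, mean inhibition of low control wells plus 3 SD, cut at about 25% in these data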;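 also: 0% = DMSO wells with enzyme and 100% = wells lacking Arfgap1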
Target sequence (Q62848 1-136 limits assumed): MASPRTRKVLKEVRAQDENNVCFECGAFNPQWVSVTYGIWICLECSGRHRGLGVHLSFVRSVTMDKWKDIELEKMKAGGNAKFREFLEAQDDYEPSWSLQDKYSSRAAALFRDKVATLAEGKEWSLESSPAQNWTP
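System: truncated rat Arfgap1 GAP domain / Benchmarks: high control wells lacking Arfgap1, low control full reaction with DMSO / Times: compound-enzyme preincubation 20 min, reaction 120 min, detection 60 min, 25 °C / Repeats: one replicate per compound / Also added: human ARF1(Δ1-17)-GTP substrate / Measured by: Tracer-displacement fluorescence polarization with EDTA stop, 620/688 nm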
rCAG binder: binds r(CAG) RNA repeats; inhibition, % at 3 µM; hit rate 1.3% among 370,000; r(CAG) RNA repeat, TO-PRO-1 dye displacement fluorescence;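 active = inhibition above the plate cutoff, the mean of all test compounds on that plate plus 3 SD, cut at about 35% in these data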;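 also: 0% = DMSO alone and 100% = 100 µM mitoxantrone as full dye displacement; higher means more dye released from RNA so lower well fluorescence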
NadD inh conf: NadD (S. aureus) inhibition, single concentration confirmation; shares compounds with NadD block; purified S. aureus NadD, colorimetric enzyme assay; inhibition, % at 20 µM; hit rate 13% among 2,000; in the data active = inhibition mostly above about 42%, no sharp cut-off; inactive = mostly below about 42%
ASAP1 GAP conf: ASAP1 inhibition confirmed; shares compounds with ASAP1 inh; ASAP1-stimulated Arf1 GTPase, GDP fluorescence polarization; inhibition, % at 16.5 µM; hit rate 37% among 620; AID 624431;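 active = mean inhibition over triplicates exceeds the hit threshold derived for the earlier primary screening run, cut at about 25% in these data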
ARFGAP1 confirm: rat ARFGAP1 inhibition, confirmed. shares compounds with ARFGAP1 inh. ARFGAP1-stimulated ARF1 GTP hydrolysis, GDP tracer FP. inhibition, % at 16.5 µM. hit rate 30% among 890. AID 651608;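 active = average inhibition over triplicates above the hit cutoff set in the earlier primary screen, cut at about 25% in these data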;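 also: 0% = Arfgap1 plus ARF1-GTP with DMSO and 100% = wells lacking Arfgap1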
Target sequence (Q62848 whole entry, looked up): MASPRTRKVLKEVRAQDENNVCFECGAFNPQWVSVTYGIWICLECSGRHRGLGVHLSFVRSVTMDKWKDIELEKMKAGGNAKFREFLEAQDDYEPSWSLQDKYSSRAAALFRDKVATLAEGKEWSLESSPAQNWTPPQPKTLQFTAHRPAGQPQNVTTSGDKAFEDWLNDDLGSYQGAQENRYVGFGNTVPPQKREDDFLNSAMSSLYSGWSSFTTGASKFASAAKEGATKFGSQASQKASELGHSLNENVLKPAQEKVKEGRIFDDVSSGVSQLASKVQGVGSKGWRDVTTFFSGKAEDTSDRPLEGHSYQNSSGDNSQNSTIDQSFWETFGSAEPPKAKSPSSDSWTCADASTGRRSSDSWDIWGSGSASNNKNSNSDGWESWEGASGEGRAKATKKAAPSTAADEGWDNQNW
rCAG bind conf: r(CAG) RNA repeat binding, confirmation; shares compounds with rCAG binder; hit rate 70% among 4,300; inhibition, % at 3 µM; TO-PRO-1 dye displacement fluorescence;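 active = inhibition above a per-plate cutoff, the mean inhibition of sample wells plus 3 SD, cut at about 35% in these data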;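 also: loss of TO-PRO-1 fluorescence as compound displaces dye from 1x1 AA loop RNA; 0% = DMSO only wells and 100% = 100 µM mitoxantrone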
dCAG dye counter: counter-screen for rCAG RNA binders: DNA CAG dye complex inhibitors | hit rate 94% among 4,300 | shares compounds with rCAG binder | d(CAG) DNA oligo TO-PRO-1 dye displacement, fluorescence | inhibition, % at 3 µM;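 active = inhibition above its plate's cutoff, the mean test-well inhibition plus 3 SD, cut at about 4.8% in these data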;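 also: 0% = DNA dye mix with DMSO and 100% = 100 µM mitoxantrone; hits displace the dye from DNA and so lower well fluorescence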
dCAG dye DR: DNA CAG dye complex inhibition, dose response counter-screen; shares compounds with rCAG binder; DNA CAG/GTC duplex TO-PRO-1 dye displacement fluorescence; IC50, µM; hit rate 20% among 250; in the data active = IC50 below about 10 µM
* = called active by the depositor; i = inactive; . = not tested or not shown.

SMILES	NadD block	ASAP1 inh	ARFGAP1 inh	rCAG binder	NadD inh conf	rCAG bind conf	dCAG dye counter	others
CC1CCc2c(sc(NC(=O)COC(=O)c3ccc(NC(=O)CC#N)cc3)c2C#N)C1 (centres undefined)	36*	13	23	39*	17	37*	18*
CCc1cccc2c(/C=N/NC(=O)c3cccc(S(=O)(=O)Nc4ccccc4Cl)c3)c[nH]c12	32*	-4	2	57*	52*	72*	31*	dCAG dye DR=i
COc1ccc(-c2cc(-c3cccs3)c(C#N)c(SCC(=O)NCc3ccccc3)n2)cc1	7	10	-6	1	.	.	.
Oc1csc(Cc2nc(-c3ccc4ccccc4c3)cs2)n1	56*	-3	-3	36*	38	32	18*
O=C(Nc1nc(-c2ccco2)c(-c2ccco2)s1)c1c(F)cccc1Cl	43*	8	-25	78*	35	28	14*
O=C(Nc1ccc(S(=O)(=O)Nc2nccs2)cc1)c1ccc(N2C(=O)c3ccccc3C2=O)cc1	62*	-6	5	45*	40	56*	24*
CC1(c2nnnn2-c2ccc3ccccc3c2)CSCC(=O)N1C1CC1 (centres undefined)	.	.	.	2	.	.	.
O=C(Nc1ccc(S(=O)(=O)Nc2nccs2)cc1)/C(=C/c1ccccc1Cl)NC(=O)c1ccccc1	39*	-3	-4	78*	56*	68*	35*
COc1ccc(C(=O)/C=C/c2ccc(OCc3ccccc3)cc2)cc1CSCC(=O)O	26*	1	1	57*	27	78*	36*
Cc1[nH]c2ccccc2c1/C=N/NC(=O)c1cccc(Br)c1	-1	.	.	.	.	.	.
CCOC(=O)C1=C(C)N=c2s/c(=C\c3ccc(C(=O)O)cc3)c(=O)n2C1c1ccc(OC)cc1OC (centres undefined)	10	-2	1	9	.	.	.
O=C1OC(c2cccs2)=N/C1=C\c1ccc(-c2ccccc2Cl)o1	39*	2	-13	40*	4	37*	16*
Cc1onc(-c2ccccc2)c1C(=O)NC(=S)Nc1sc2c(c1C#N)CCC(C)C2 (centres undefined)	36*	21	6	42*	-1	35	15*
COC(=O)[C@]1(CC(C)C)NC=C(C(=O)c2ccccc2)[C@@H]1c1cccc(C(F)(F)F)c1	.	3	5	1	.	.	.
Cc1cc2nc(-c3cccc(Br)c3)c(Cc3cccc(Cl)c3)n2c(C)c1Br	35*	9	-4	40*	15	12	5.9*
OC(CNCCC1C=Nc2ccccc21)Cn1c2ccc(Cl)cc2c2cc(Cl)ccc21 (centres undefined)	34*	13	28*	15	20	.	.	ARFGAP1 confirm=42*
COc1cccc(/C=N/Nc2ccnc(=O)[nH]2)c1O	-1	4	9	1	.	.	.
COc1ccc(-c2c(C(=O)c3ccccc3)[nH]c(N)c2C(=O)NCCc2c[nH]c3ccccc23)cc1	.	-6	8	13	.	.	.
Cc1cccc(NS(=O)(=O)c2ccc3[nH]c(=O)cc(C(=O)OC(C)C(=O)Nc4ccc([N+](=O)[O-])cc4)c3c2)c1 (centres undefined)	43*	4	14	46*	41	36*	17*
O=C(NN1CCCCC1)NN1CCCCC1	7	-3	-9	1	.	.	.
Cc1cccc(OCCCC(=O)Nc2ccc(S(=O)(=O)Nc3ncccn3)cc2)c1C	9	-2	0	25	.	.	.
CNC(=O)c1ccccc1Nc1ccc(SC(F)F)cc1	-6	0	-6	-5	.	.	.
Cc1nn(CCC(=O)NNC(=O)Nc2ccc(Cl)cc2)c(C)c1[N+](=O)[O-]	.	.	.	3	.	.	.
CCCOc1ccc(C(=O)Nc2ccc(S(=O)(=O)Nc3cc(C)nc(C)n3)cc2)cc1	-2	1	1	25	.	.	.
CCCCC(=O)Nc1nc(C)c(-c2csc(Nc3cc(Cl)ccc3OC)n2)s1	34*	-6	9	45*	28	23	13*
SMILES	NadD block	ASAP1 inh	ARFGAP1 inh	rCAG binder	NadD inh conf	rCAG bind conf	dCAG dye counter	others
CCOc1ccc2nc(NC(=O)c3cccc(N4C(=O)CCC4=O)c3)sc2c1	-25	1	8	1	.	.	.
COCCCN1C(=O)[C@H](CC(=O)NCc2ccc(OC)c(OC)c2)[C@]2(C(=O)OC)CCCCC=C12	.	.	.	2	.	.	.
c1ccc(-c2nc3ccccc3nc2-c2ccc(CN3CCC4(CC3)CNc3ccccc34)cc2)cc1	.	9	11	9	.	.	.
CC(C)NC(=O)C1(C)CCN1C(=O)c1ccccc1 (centres undefined)	-1	4	8	0	.	.	.
O=C(Nc1ccc(S(=O)(=O)Nc2nccs2)cc1)c1cc(-c2ccccc2)nc2ccccc12	46*	13	3	74*	50*	76*	38*
CCCCCCC(=O)Nc1nc(C)c(-c2csc(Nc3cc(Cl)ccc3C)n2)s1	39*	21	5	39*	12	20	11*
C[C@H](O)[C@@H]1CN2CCc3ccc(-c4ccc5c(c4)OCO5)cc3[C@@H]2C[C@@H]1N(C)C(=O)Nc1ccccc1	.	.	.	3	.	.	.
CCCc1cc(=O)[nH]c(SCC(=O)Nc2sc3c(c2C#N)CCC(C)C3)n1 (centres undefined)	28*	1	-5	66*	45	53*	20*
C=CCN(Cc1ccc2c(c1)OCO2)C(C#CC1CC1)C(C)C (centres undefined)	.	.	.	3	.	.	.
Cc1ccc(-c2cc(C(=O)Nc3ccc(S(=O)(=O)Nc4nccs4)cc3)c3ccccc3n2)c(C)c1	63*	4	17	68*	53*	71*	30*	dCAG dye DR=i
Cc1ccccc1-c1cc(C(=O)Nc2sc(C(=O)OC(C)C)c(C)c2C#N)c2ccccc2n1	74*	6	15	47*	27	62*	28*
Cc1sc2nc(SCC(=O)Nc3ccc(Cl)c(C(=O)O)c3)[nH]c(=O)c2c1C	7	-6	-8	4	.	.	.
CC(C)n1c(CNC(=O)c2ccccc2F)nnc1SCC(=O)NC1CCCCC1	32*	5	-14	46*	16	30	18*
COc1cc(NS(=O)(=O)c2ccc(NC(=O)/C(=C/c3ccccc3Cl)NC(=O)c3ccccc3)cc2)nc(OC)n1	33*	4	0	74*	49*	79*	34*	dCAG dye DR=9.8*
O=C(N/C(=C\c1ccco1)C(=O)N1CCCC(CO)C1)c1ccccc1 (centres undefined)	0	-6	3	2	.	.	.
